Measurements published in ChEMBL document CHEMBL2417469, “Synthesis of novel analogs of 2-pyrazoline obtained from [(7-chloroquinolin-4-yl)amino]chalcones and hydrazine as potential antitumor and antimalarial agents” (Eur J Med Chem, 2013).

Assays:
Format in all cases: functional
SR = test: Cytotoxicity against human SR cells after 48 hrs by SRB assay
Outline: (§1)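 NCI 60-cell screen. Cells grew 24 h (37 °C, 5% CO2) before compound was added. Compounds were in DMSO and diluted in medium with gentamicin, then tested at five levels (100, 10, 1.0, 0.1, 0.01 µM) with 48 h continuous exposure. Adherent cells were fixed with TCA (10% final) and stained with 0.4% SRB, absorbance read at 515 nm. A time-zero plate was included. LC50 is the concentration giving 50% loss of protein relative to time zero.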

LOX IMVI = test: Cytotoxicity against human LOXIMVI cells after 48 hrs by SRB assay
Outline: (§2)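 NCI 60-cell-line screen. Cells preincubated 24 h at 37 °C, 5% CO2; time-zero plates TCA-fixed. Compounds dissolved in DMSO and tested at five concentrations (100, 10, 1.0, 0.1, 0.01 µM) for 48 h continuous exposure. Adherent cells fixed with cold TCA (10% final), then SRB stained; absorbance at 515 nm. GI50, TGI and LC50 calculated from growth relative to time-zero and untreated controls.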

SK-OV-3 = test: Cytotoxicity against human SKOV3 cells after 48 hrs by SRB assay; conditions: SK-OV-3, 48 h; outline: as §2
A498 = test: Cytotoxicity against human A498 cells after 48 hrs by SRB assay; conditions: A498, 48 h; outline: as §2
HT-29 = test: Cytotoxicity against human HT-29 cells after 48 hrs by SRB assay; conditions: HT-29, 48 h; outline: as §2
RXF 393 = test: Cytotoxicity against human RXF393 cells after 48 hrs by SRB assay; conditions: RXF 393, 48 h; outline: as §2
TK-10 = test: Cytotoxicity against human TK10 cells after 48 hrs by SRB assay; conditions: TK-10, 48 h; outline: as §1
786-0 = test: Cytotoxicity against human 786-0 cells after 48 hrs by SRB assay; conditions: 786-0, 48 h; outline: as §2
CCRF-CEM = test: Cytotoxicity against human CCRF-CEM cells after 48 hrs by SRB assay; outline: as §2
Malme-3M = test: Cytotoxicity against human MALME-3M cells after 48 hrs by SRB assay; outline: as §2
MDA-MB-468 = test: Cytotoxicity against human MDA-MB-468 cells after 48 hrs by SRB assay; conditions: MDA-MB-468, 48 h; outline: as §2
IGROV-1 = test: Cytotoxicity against human IGROV1 cells after 48 hrs by SRB assay; conditions: IGROV-1, 48 h; outline: as §2
HCT-116 = test: Cytotoxicity against human HCT116 cells after 48 hrs by SRB assay; conditions: HCT-116, 48 h; outline: as §2
HCT-15 = test: Cytotoxicity against human HCT15 cells after 48 hrs by SRB assay; conditions: HCT-15, 48 h; outline: as §2
SNB-19 = test: Cytotoxicity against human SNB19 cells after 48 hrs by SRB assay; conditions: SNB-19, 48 h; outline: as §1
MDA-MB-435 = test: Cytotoxicity against human MDA-MB-435 cells after 48 hrs by SRB assay; conditions: MDA-MB-435, 48 h; outline: as §2
CAKI-1 = test: Cytotoxicity against human Caki1 cells after 48 hrs by SRB assay; conditions: CAKI-1, 48 h; outline: as §2
OVCAR-8 = test: Cytotoxicity against human OVCAR8 cells after 48 hrs by SRB assay; conditions: OVCAR-8, 48 h; outline: as §2
PC-3 = test: Cytotoxicity against human PC3 cells after 48 hrs by SRB assay; conditions: PC-3, 48 h; outline: as §2
SF-539 = test: Cytotoxicity against human SF539 cells after 48 hrs by SRB assay; conditions: SF-539, 48 h; outline: as §2
OVCAR-4 = test: Cytotoxicity against human OVCAR4 cells after 48 hrs by SRB assay; conditions: OVCAR-4, 48 h; outline: as §2
A549 = test: Cytotoxicity against human A549/ATCC cells after 48 hrs by SRB assay; conditions: A549, 48 h; outline: as §2
Hs-578T = test: Cytotoxicity against human Hs578T cells after 48 hrs by SRB assay; outline: as §2
UACC-62 = test: Cytotoxicity against human UACC62 cells after 48 hrs by SRB assay; conditions: UACC-62, 48 h; outline: as §1
SK-MEL-28 = test: Cytotoxicity against human SK-MEL-28 cells after 48 hrs by SRB assay; conditions: SK-MEL-28, 48 h; outline: as §2
MCF7 = test: Cytotoxicity against human MCF7 cells after 48 hrs by SRB assay; conditions: MCF7, 48 h; outline: as §2
U-251 = test: Cytotoxicity against human U251 cells after 48 hrs by SRB assay; conditions: U-251, 48 h; outline: as §1
HOP-92 = test: Cytotoxicity against human HOP92 cells after 48 hrs by SRB assay; conditions: HOP-92, 48 h; outline: as §2
SF-268 = test: Cytotoxicity against human SF268 cells after 48 hrs by SRB assay; conditions: SF-268, 48 h; outline: as §2
MDA-MB-231 = test: Cytotoxicity against human MDA-MB-231 cells after 48 hrs by SRB assay; conditions: MDA-MB-231, 48 h; outline: as §2
UO-31 = test: Cytotoxicity against human UO31 cells after 48 hrs by SRB assay; conditions: UO-31, 48 h; outline: as §1
HCC 2998 = test: Cytotoxicity against human HCC2998 cells after 48 hrs by SRB assay; conditions: HCC 2998, 48 h; outline: as §2
DU-145 = test: Cytotoxicity against human DU145 cells after 48 hrs by SRB assay; conditions: DU-145, 48 h; outline: as §2
NCI-H226 = test: Cytotoxicity against human NCI-H226 cells after 48 hrs by SRB assay; conditions: NCI-H226, 48 h; outline: as §2
M14 = test: Cytotoxicity against human M14 cells after 48 hrs by SRB assay; conditions: M14, 48 h; outline: as §2
KM12 = test: Cytotoxicity against human KM12 cells after 48 hrs by SRB assay; conditions: KM12, 48 h; outline: as §2
[1] = read-out: LC50 (the source's name)

**Q.** What does the source list for `COc1cc(C2CC(c3ccc(Nc4ccnc5cc(Cl)ccc45)cc3)=NN2C=O)cc(OC)c1OC` (configuration not stated)?
**A.** GI50 (SR): 2.58 µM; LC50 (SR): > 100 µM; GI50 (LOX IMVI): 1.89 µM; LC50 (LOX IMVI): 7.83 µM; GI50 (SK-OV-3): 3.36 µM; LC50 (concentration killing 50% of cells) (SK-OV-3): 55.8 µM; GI50 (A498): 15.3 µM; CC50 (A498; [1]): > 100 µM; GI50 (HT-29): 2.83 µM; LC50 (HT-29): > 100 µM; GI50 (RXF 393): 2.22 µM; LC50 (concentration killing 50% of cells) (RXF 393): > 100 µM; GI50 (TK-10): 3.09 µM; LC50 (concentration giving 50% cell loss vs time zero) (TK-10): 38.6 µM; GI50 (786-0): 2.31 µM; LC50 (786-0): 9.93 µM; GI50 (CCRF-CEM): 1.82 µM; LC50 (concentration killing 50% of cells relative to time zero) (CCRF-CEM): > 100 µM; GI50 (Malme-3M): 3.2 µM; LC50 (Malme-3M): > 100 µM; GI50 (MDA-MB-468): 1.83 µM; LC50 (MDA-MB-468): 40.9 µM; GI50 (IGROV-1): 22.3 µM; LC50 (concentration killing 50% of cells relative to time zero) (IGROV-1): > 100 µM; GI50 (HCT-116): 3.21 µM; LC50 (HCT-116): > 100 µM; GI50 (HCT-15): 3.56 µM; LC50 (concentration killing 50% of cells relative to time zero) (HCT-15): > 100 µM; GI50 (SNB-19): 18.2 µM; LC50 (SNB-19): > 100 µM; GI50 (MDA-MB-435): 2.1 µM; LC50 (MDA-MB-435): > 100 µM; GI50 (CAKI-1): 5.47 µM; LC50 (CAKI-1): > 100 µM; GI50 (OVCAR-8): 9.98 µM; LC50 (50% net cell kill) (OVCAR-8): > 100 µM; GI50 (PC-3): 11.7 µM; LC50 (PC-3): > 100 µM; GI50 (SF-539): 2.75 µM; CC50 (SF-539; [1]): 37.6 µM; GI50 (OVCAR-4): 3.19 µM; LC50 (OVCAR-4): > 100 µM; GI50 (A549): 6.9 µM; CC50 (A549; [1]): > 100 µM; GI50 (Hs-578T): 3.24 µM; LC50 (50% net cell kill) (Hs-578T): > 100 µM; GI50 (UACC-62): 2.2 µM; CC50 (UACC-62; [1]): 59.3 µM; GI50 (SK-MEL-28): 2.22 µM; CC50 (SK-MEL-28; [1]): 14 µM; GI50 (MCF7): 3.23 µM; CC50 (MCF7; [1]): > 100 µM; GI50 (U-251): 2.06 µM; CC50 (U-251; [1]): 19.4 µM; GI50 (HOP-92): 1.83 µM; LC50 (concentration killing 50% of cells) (HOP-92): > 100 µM; GI50 (SF-268): 28 µM; LC50 (SF-268): > 100 µM; GI50 (MDA-MB-231): 4.39 µM; LC50 (concentration killing 50% of cells present at time zero) (MDA-MB-231): > 100 µM; GI50 (UO-31): 4.96 µM; LC50 (UO-31): 67.5 µM; GI50 (HCC 2998): 5.52 µM; LC50 (HCC 2998): > 100 µM; GI50 (DU-145): 6.63 µM; LC50 (concentration killing 50% of cells) (DU-145): > 100 µM; GI50 (NCI-H226): 34.5 µM; LC50 (50% lethal concentration) (NCI-H226): > 100 µM; GI50 (M14): 3.75 µM; CC50 (M14; [1]): 48.3 µM; GI50 (KM12): 5.87 µM; LC50 (concentration killing 50% of cells) (KM12): > 100 µM
